Bioassay records as filed in PubChem BioAssay.
Many of the other results were omitted from the sample, so hits are more common in it than they were.
E-selectin induc = E-selectin induction in HUVECs, primary screen, imaging, HUVEC, immunofluorescence imaging, single point | P16581 | normalized: neutral wells 0, TNF-alpha wells 100 | activation, % at 7.58 µM | hit rate 0.37% among 260,000 | AID 686992, 2013;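 active = mean E-selectin-positive cell signal at least 10% of the positive control, reached in at least 60% of replicates, without over 20% cell loss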
Target sequence (P16581 whole entry, looked up): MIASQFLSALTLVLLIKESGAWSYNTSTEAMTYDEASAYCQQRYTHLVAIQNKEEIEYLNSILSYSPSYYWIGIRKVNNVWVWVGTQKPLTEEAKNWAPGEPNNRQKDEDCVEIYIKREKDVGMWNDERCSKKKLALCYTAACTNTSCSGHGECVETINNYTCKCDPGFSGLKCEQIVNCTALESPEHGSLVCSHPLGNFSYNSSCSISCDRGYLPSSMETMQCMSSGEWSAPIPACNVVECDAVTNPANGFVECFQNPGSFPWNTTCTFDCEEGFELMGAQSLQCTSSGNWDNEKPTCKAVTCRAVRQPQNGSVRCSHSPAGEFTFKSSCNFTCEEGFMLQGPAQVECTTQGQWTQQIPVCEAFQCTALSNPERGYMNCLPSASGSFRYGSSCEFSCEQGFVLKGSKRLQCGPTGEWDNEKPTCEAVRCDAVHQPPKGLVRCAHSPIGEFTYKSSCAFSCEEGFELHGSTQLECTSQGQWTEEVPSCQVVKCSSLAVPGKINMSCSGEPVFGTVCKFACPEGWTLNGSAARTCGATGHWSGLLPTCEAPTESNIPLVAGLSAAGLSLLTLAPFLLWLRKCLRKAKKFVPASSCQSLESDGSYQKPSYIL
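Test system: HUVEC; input: 3,000 HUVEC/well; measured by: immunofluorescence imaging; read-out: % PE-positive cells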
XiGFP reactiv = activators of inactive X chromosome reactivation, primary screen, imaging, XiGFP fibroblasts, GFP high-content imaging, set 2; XiGFP mouse fibroblasts, % GFP-positive cells imaging, 3 d; cells co-treated with 5-aza-dC sensitizer; scaled so ellipticine positive control = 100%; activation, % at 7.58 µM; hit rate 0.055% among 360,000;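 active = mean normalized replicate activation at least 10% and every replicate at or above 10%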;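 also: 0% = median of on-plate neutral control wells and 100% = ellipticine 6 µM median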
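Material: XiGFP fibroblasts, SV40-immortalized; Buffer or medium: DMEM containing 5-aza-dC; Compound dosing: single point; Times: 3 days compound exposure.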
The depositor's hits bear a star; . = not tested or not shown.

SMILES	E-selectin induc	XiGFP reactiv
O=C1NCCOCn2nncc2CC[C@H]1Cc1ccc(Cl)cc1	.	0.1
C/C=C/c1ccc2c(c1)O[C@H](CN(C)C(=O)CC)[C@@H](C)CN([C@H](C)CO)S2(=O)=O	73.8*	0.0
O=C(C[C@H]1CC[C@@H]2[C@H](COC[C@H](O)CN2C(=O)Nc2ccc(Cl)c(Cl)c2)O1)NCc1ccccc1	0.4	-0.1
C[C@@H]1CN([C@H](C)CO)C(=O)c2cccc(NS(=O)(=O)c3cn(C)cn3)c2O[C@H]1CN(C)C(=O)Nc1ccc(F)cc1	409.6*	0.2
O=C(Nc1nnc(-c2cccnc2)s1)c1cccs1	-0.1	-0.2
O=C1N[C@H](c2ccccc2)COCc2cn(nn2)CC[C@H](Cc2ccc(C(F)(F)F)cc2)C(=O)N[C@H](c2ccccc2)COCc2cn(nn2)CC[C@@H]1Cc1ccc(C(F)(F)F)cc1	.	0.0
C[C@H]1CN([C@@H](C)CO)C(=O)c2cc(NS(C)(=O)=O)ccc2O[C@@H]1CN(C)Cc1ccc(C(F)(F)F)cc1	-2.5	0.4
COc1ccc2c3c(n(C)c2c1)[C@@H](CO)N(Cc1nccs1)CC31CCN(C(=O)CC2CC2)CC1	.	0.2
CCC(=O)c1ccc(OCC(=O)NNC(=O)c2cc(C)oc2C)cc1	48.8*	-0.1
CNC[C@@H]1OCCCC[C@@H](C)Oc2ccc(NS(=O)(=O)c3ccc(OC)cc3)cc2C(=O)N([C@@H](C)CO)C[C@H]1C	0.1	-0.1
CN(C)c1ccc(C=C2SC(=S)N(Cc3ccco3)C2=O)cc1	22.6	0.0
CCCCn1nc(NC(=O)CCC)c2cc3cc(OC)ccc3nc21	.	0.1
CCOc1ccccc1NC(=O)N1CCC(NC(=O)C2CCCCC2)CC1	34.6*	0.3
CNC[C@H]1Oc2ccc(N(C)C)cc2C(=O)N(C)C[C@@H]1C	.	0.1
C[C@H](CO)N1C[C@H](C)[C@@H](CN(C)Cc2ccc(C(F)(F)F)cc2)Oc2c(NS(C)(=O)=O)cccc2C1=O	197.7*	0.0
COc1ccc(NC(=O)Nc2ccc3c(c2)CC(=O)N([C@@H](C)CO)C[C@H](C)[C@H](CN(C)S(=O)(=O)c2ccc(C)cc2)O3)cc1	.	0.0
Cc1cccc(NC(=O)c2cc(C)nc3ccccc23)c1	61.0*	0.2
Cc1cccc(NC(=O)NCc2ccc3c(c2)cc(C)n3C)c1	55.8*	0.0
C[C@H](CO)N1C[C@H](C)[C@@H](CN(C)Cc2ccc(C(F)(F)F)cc2)Oc2ccc(NC(=O)Cc3cn(C)c4ccccc34)cc2CC1=O	-2.5	-0.9
CCN1/C(=C\c2ccc3cc(C)ccc3[n+]2CC)Sc2cc(C)c(C)cc21	.	77.2*
COc1ccc2c3c(n(C)c2c1)[C@@H](CO)N(C(=O)Cc1ccccn1)CC31CN(Cc2ccccn2)C1	-0.2	0.2
C[C@@H]1CN([C@H](C)CO)C(=O)Cc2cc(NC(=O)Cn3cnnn3)ccc2O[C@@H]1CN(C)C(=O)Nc1ccc(F)cc1	-3.5	0.0
COc1ccc2c3c([nH]c2c1)[C@@H](CO)N(C(=O)c1ccc(F)cc1)CC31CCN(C)CC1	.	0.2
CC(C)NC(=O)N(C)C[C@@H]1Oc2ccc(NC(=O)Cn3cnnn3)cc2C(=O)N([C@H](C)CO)C[C@@H]1C	9.4	-0.1
CC(C)NC(=O)N(C)C[C@@H]1Oc2ccc(NC(=O)Cn3cnnn3)cc2C(=O)N([C@H](C)CO)C[C@H]1C	58.6*	-0.1
SMILES	E-selectin induc	XiGFP reactiv
C[C@@H]1CN([C@H](C)CO)C(=O)c2cc(NC(=O)Cn3cnnn3)ccc2O[C@H]1CN(C)C(=O)Nc1ccc2c(c1)OCO2	0.0	0.2
CCc1ccc(C(=O)c2cc3ccc(O)cc3oc2=O)cc1	0.0	0.0
CO[C@@H]1CN(C)C(=O)c2ccc(NC(=O)c3cccc(Oc4ccccc4)c3)cc2OC[C@H](C)NC[C@H]1C	0.7	0.5
COc1cccc(NC(=O)N(C)C[C@@H]2Oc3cc(C#Cc4ccc(F)cc4)ccc3S(=O)(=O)N([C@@H](C)CO)C[C@@H]2C)c1	0.7	-0.7
CN(C)c1ccc(C(=O)NCc2ccc3c(c2)OCO3)cc1	.	-0.1
C[C@H](CO)N1C[C@H](C)[C@H](CN(C)Cc2ccc(Oc3ccccc3)cc2)Oc2c(NS(C)(=O)=O)cccc2C1=O	30.8*	-0.1
COc1ccc(S(=O)(=O)Nc2ccc3c(c2)CC(=O)N([C@H](C)CO)C[C@H](C)[C@@H](CN(C)C(=O)NC2CCCCC2)O3)cc1	53.2*	0.1
CC(C)NC(=O)Nc1ccc2c(c1)C(=O)N(C)C[C@H](C)[C@@H](CN(C)C(=O)OC(C)(C)C)O2	.	0.0
C[C@@H]1CN([C@@H](C)CO)C(=O)c2cc(NC(=O)CCC(F)(F)F)ccc2O[C@@H](C)CCCCO[C@@H]1CN(C)C(=O)Nc1ccc(F)cc1	.	0.1
C[C@@H]1CCCCO[C@H](CN(C)Cc2ccc(C(=O)Nc3ccccc3N)cc2)[C@H](C)CN([C@@H](C)CO)C(=O)c2cc(N(C)C)ccc2O1	.	-0.5
C[C@H](CO)N1C[C@H](C)[C@@H](CN(C)Cc2ccncc2)Oc2ccc(NC(=O)CCC(F)(F)F)cc2CC1=O	-5.3	0.2
C[C@H]1CN(C)C(=O)c2cccc(N)c2O[C@H]1CN(C)S(C)(=O)=O	.	0.3
C[C@H](CO)N1C[C@H](C)[C@@H](CN(C)S(=O)(=O)c2cn(C)cn2)OCCCC[C@H](C)Oc2ccc(N(C)C)cc2C1=O	-0.2	0.1
C[C@@H]1CN([C@H](C)CO)C(=O)c2cc(NS(=O)(=O)c3cn(C)cn3)ccc2O[C@@H]1CN(C)C(=O)Nc1ccc2c(c1)OCO2	62.3*	0.1
Cc1cc(C(=O)Nc2ccc(Cl)cc2)n(-c2ccccc2)n1	41.1*	0.3
O=S(=O)(NCc1cccnc1)c1ccc(Cl)c2ccccc12	27.1*	0.4
CC(C)NC(=O)Nc1ccc2c(c1)C(=O)N([C@H](C)CO)C[C@H](C)[C@@H](CN(C)Cc1ccc(C(F)(F)F)cc1)O2	19.8	0.2
O=C(Nc1ccccc1N1CCCC1)C1=COCCO1	.	0.1
C[C@H](NC(=O)C[C@H]1C[C@H]2c3cc(NC(=O)C4CCOCC4)ccc3O[C@H]2[C@H](CO)O1)c1ccccc1	2.3	0.1
C[C@H](CO)N1C[C@H](C)[C@H](CN(C)Cc2ccc(C(=O)O)cc2)Oc2ccc(NC(=O)Nc3ccc(F)cc3)cc2CC1=O	-5.8	0.1
O=C1N[C@H](c2ccccc2)COCc2cnnn2CC[C@@H]1Cc1ccc(-c2ccccc2)cc1	.	0.1
COc1cccc(-c2cnc3c(c2)C(=O)N([C@@H](C)CO)C[C@@H](C)[C@@H](CN(C)CC2CC2)O3)c1	-0.4	-1.2
CCCC(=O)Nc1ccc2c(c1)C(=O)N(C)C[C@H](OC)[C@@H](C)CN(Cc1cncnc1)[C@@H](C)CO2	-0.4	0.2
C[C@H]1CN([C@@H](C)CO)C(=O)c2cc(N(C)C)ccc2O[C@H]1CN(C)S(=O)(=O)c1cn(C)cn1	415.2*	-0.7
C[C@H](CO)N1C[C@H](C)[C@H](CN(C)Cc2ccc(C(F)(F)F)cc2)Oc2ccc(NC(=O)Cc3cn(C)c4ccccc34)cc2CC1=O	228.3*	0.6
